DENV2 CPE – inhibitors of DENV2 cytopathic effect, primary screen, cell-based, plate reader, single concentration | 1.7% of 350,000 active | DENV2-infected cells, cytopathic effect rescue | CPE inhibition, % at 9.99 µM; in the data active = CPE inhibition above about 20%, passing the limit was not always enough; inconclusive = no clear call, values can overlap the other calls; tested in BHK-21 cells;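 also: 0% = median of neutral control wells and 100% = median of positive control wells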
SIRT5 block – SIRT5 desuccinylase inhibitors, primary screen, biochemical, fluorescence imaging, single point, set 5; NAD-dependent protein deacylase sirtuin-5, mitochondrial (Homo sapiens), Q9NXA8; Purified SirT5, succinyl-peptide AMC, trypsin-coupled fluorescence; inhibition, % at 15 µM; 1.1% of 330,000 active; AID 652115, 2013; in the data active = inhibition above about 15%; inconclusive = no clear call, values can overlap the other calls
E-sel inducer – E-selectin induction in HUVECs, primary screen, imaging, HUVEC, immunofluorescence imaging, single point; P16581; normalized: neutral wells 0, TNF-alpha wells 100; 0.37% of 260,000 active; activation, % at 7.58 µM; AID 686992, 2013;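 active = mean E-selectin-positive cell signal at least 10% of the positive control, reached in at least 60% of replicates, without over 20% cell loss; inconclusive = no rule given, readout overlaps actives, possibly toxicity-flagged; inactive = the rest, including those meeting only one limit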
Target sequence (P16581 whole entry, looked up): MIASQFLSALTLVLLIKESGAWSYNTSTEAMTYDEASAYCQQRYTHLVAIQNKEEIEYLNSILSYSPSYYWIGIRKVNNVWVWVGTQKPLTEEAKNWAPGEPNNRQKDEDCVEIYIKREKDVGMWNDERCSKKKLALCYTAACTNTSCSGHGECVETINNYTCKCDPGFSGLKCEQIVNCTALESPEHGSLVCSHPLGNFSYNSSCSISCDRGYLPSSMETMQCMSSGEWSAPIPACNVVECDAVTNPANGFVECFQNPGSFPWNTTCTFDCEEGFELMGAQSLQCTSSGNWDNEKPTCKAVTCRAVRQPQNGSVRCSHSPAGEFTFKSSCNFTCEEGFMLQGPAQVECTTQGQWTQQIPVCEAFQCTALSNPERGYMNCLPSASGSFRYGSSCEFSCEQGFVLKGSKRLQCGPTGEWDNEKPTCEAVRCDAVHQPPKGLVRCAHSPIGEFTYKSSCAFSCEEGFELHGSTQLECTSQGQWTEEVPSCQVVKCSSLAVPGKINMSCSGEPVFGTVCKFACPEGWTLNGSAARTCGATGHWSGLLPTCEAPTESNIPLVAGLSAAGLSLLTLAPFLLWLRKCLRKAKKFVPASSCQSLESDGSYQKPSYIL
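Assay system: HUVEC, human umbilical vein endothelial cells / Amount: 3,000 HUVEC/well / Controls: TNF-alpha positive control, DMSO neutral control / Compound dosing: single concentration / Medium: EGM-2 over gelatin coat / Evaluation: percent E-selectin-positive cells / Signal: immunofluorescence imaging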
Active calls of the source: *; ? = inconclusive; nt = no result given; ! = not confirmed by another sample. Hits are enriched below; roughly 2.8% of the tested compounds scored in any of these assays.

SMILES	DENV2 CPE	SIRT5 block	E-sel inducer
CCC(=O)Nc1ccc2c(c1)C(=O)N(C)C[C@@H](OC)[C@H](C)CN(Cc1ccccn1)[C@@H](C)CO2	3	-1	0
CC=Cc1ccc2n(c1=O)C[C@H]1[C@H](CO)[C@@H](C(=O)NCC3CC3)[C@@H]2N1C(=O)c1ccccc1 (mixture of isomers)	1	-10	0
C[C@H](c1ccccc1)N1C[C@@H](COCc2ccccc2)Oc2cccc(Oc3ccc(C(C)(C)C)cc3)c2S1(=O)=O	85*	nt	0
C[C@H](CO)N1C[C@H](C)[C@H](CN(C)C(=O)Nc2ccc(C(F)(F)F)cc2)OCCCC[C@H](C)Oc2ccc(NS(C)(=O)=O)cc2C1=O	?	3	0
COc1cc(NC(=O)C/C(C)=N/NC(=O)C2CCCCC2)c(OC)cc1Cl	?	0	56*
Cc1cccc(C(=O)N/N=C2\CS(=O)(=O)N(C)c3ccsc32)c1	nt	-7	19
Cc1ccc(S(=O)(=O)Nc2ccc3c(c2)C(=O)N([C@H](C)CO)C[C@H](C)[C@H](CN(C)C(=O)NC2CCCCC2)OCCCC[C@@H](C)O3)cc1	3	4	1
N#C[C@@H]1[C@H](c2ccc(-c3cncnc3)cc2)[C@H](CO)N1C(=O)CN1CCOCC1	1	1	0
CNC[C@@H]1OCCCC[C@@H](C)Oc2ccc(NC(=O)Nc3ccc(C(F)(F)F)cc3)cc2C(=O)N([C@H](C)CO)C[C@@H]1C	nt	nt	0
C[C@H](CO)N1C[C@H](C)[C@H](CN(C)Cc2ccccc2C(F)(F)F)OCc2ccccc2-c2c(n(C)c3ccccc23)C1=O	26*	0	19
CCCNC(=O)N1CC2(CCN(C(=O)Nc3cccc(F)c3)CC2)c2c(n(C)c3cc(OC)ccc23)[C@@H]1CO	4	0	0
CCCCCN(C(=O)CCc1cn(CCCCC)c2ccccc12)c1ccc(Oc2cccnc2)cc1	91*	nt	0
CC(C)c1cn(CC[C@@H]2CC[C@H](NS(=O)(=O)c3ccc(F)cc3)[C@H](CO)O2)nn1	-9	-1	0
C[C@@H]1CN([C@H](C)CO)C(=O)c2cc(NC(=O)Nc3ccc4c(c3)OCO4)ccc2O[C@H]1CN(C)S(=O)(=O)c1ccccc1	-7	1	34*
COc1cccc(-c2ccc3c(c2)[C@H]2[C@H](CCN2Cc2ccccc2OC)[C@H](CO)N3)c1	-24	3	-1
O=C(O)CCCC(=O)N1CCc2cc(S(=O)(=O)N3CCc4ccccc43)ccc21	18	28*	nt
COC(=O)C[C@H]1CC[C@@H]2[C@H](COC[C@@H](O)CN2S(=O)(=O)c2ccccc2OC)O1	1	nt	0
O=C(Nc1ccccc1F)N1CCCCN2[C@H](CO)[C@H](c3ccc(C#Cc4ccccc4)cc3)[C@@H]2C1	4	4	-1
CN(C1CCCC1)C1CCN(C(=O)CNC(=O)/C=C/c2cccc(C(F)(F)F)c2)CC1	-16	-2	39*
CN1c2ccc(-c3cccc(C#N)c3)cc2[C@@H]2[C@@H](CCN2C(=O)Nc2cc(F)ccc2F)[C@@H]1CO	16	7	1
NC(=O)c1cc2cc(Cl)ccc2oc1=Nc1cccc(C(F)(F)F)c1	66*	-1	-2
O=C(Nc1cccc(S(=O)(=O)N2CCOCC2)c1)C1CC1	-13	23*	0
C[C@H](CO)N1C[C@H](C)[C@H](CN(C)Cc2ccncc2)OCCCC[C@H](C)Oc2ccc(NC(=O)Nc3ccc(F)cc3)cc2C1=O	1	nt	0
CCCCN(C=O)c1c(CC)nc2ccc(C(=O)N3CCN(C(C)=O)CC3)cn12	0	-2	0
O=C(c1ccc2c(c1)OCO2)N1CC(=O)N2[C@H](CO)[C@H](c3ccc(C#CC4CCCC4)cc3)[C@H]2C1	-1	-1	-1
SMILES	DENV2 CPE	SIRT5 block	E-sel inducer
CCS(=O)(=O)N1CC2(CN(Cc3ccccc3F)[C@@H](CO)c3[nH]c4cc(OC)ccc4c32)C1	20*	3	0
CNC[C@H]1Oc2ccc(NC(=O)Nc3c(C)noc3C)cc2C(=O)N([C@H](C)CO)C[C@H]1C	-1	-5	0
CC(=O)N1Cc2cc(C(=O)NCC(F)(F)F)nc(-c3cccc(-c4cncnc4)c3)c2[C@@H]1CCO	21*	-3	0
O=S(=O)(c1ccc(F)cc1)N1CC[C@@H]2[C@@H](CO)Nc3ccc(-c4ccc(F)cc4)cc3[C@@H]21	51*	nt	0
COc1ccc(S(=O)(=O)N(C)C[C@H]2Oc3ncc(/C=C/c4ccccc4)cc3C(=O)N([C@H](C)CO)C[C@@H]2C)cc1	-4	20*	nt
Cc1cccc(S(=O)(=O)N(C)C[C@H]2OCc3ccccc3-c3c(n(C)c4ccccc34)C(=O)N([C@H](C)CO)C[C@H]2C)c1	8	18*	0
Cc1ccc(S(=O)(=O)N2CC[C@H]3[C@H](CO)Nc4ccc(-c5ccccc5F)cc4[C@H]32)cc1	18	5	-1
CCCCCCCCc1nnc(N)s1	10	-1	nt
COc1ccc(CC(N)c2csc(NC(=O)c3ccc(F)cc3)n2)cc1 (stereo unspecified)	2	nt	0
COc1cccc(-c2ccc3n(c2=O)C[C@H]2[C@H](CO)[C@@H](C(=O)NCC4CC4)[C@@H]3N2S(C)(=O)=O)c1	-1	-41	0
NC(=O)C1CCN(c2nc(-c3ccccc3Br)cs2)CC1	80*	nt	1
Cc1noc(C)c1NC(=O)Nc1ccc2c(c1)C(=O)N([C@@H](C)CO)C[C@@H](C)[C@H](CN(C)S(=O)(=O)c1cccs1)O2	4	10	11
COc1ccccc1-c1ccc([C@@H]2[C@H]3CN(C(=O)c4ccncc4)CCCCN3[C@H]2CO)cc1	7	1	0
CCN1CCN(c2nc3ccccc3n3cnnc23)CC1	6	-2	1
COc1ccc(S(=O)(=O)N(C)C[C@H]2OCCCC[C@H](C)Oc3ccc(NS(=O)(=O)c4ccc(Cl)cc4)cc3C(=O)N([C@H](C)CO)C[C@@H]2C)cc1	-7	3	0
C[C@H]1CN([C@@H](C)CO)C(=O)c2cc(C#CC(C)(C)O)cnc2O[C@@H]1CN(C)C(=O)CN(C)C	-2	-4	0
CC(CCc1ccc(O)cc1)NCCC(c1ccccc1)c1ccccc1 (stereo unspecified)	0	nt	nt
Nc1ccc(C(=O)O)c(O)c1	1	15*!	0
c1cc(-c2ccc(CN3CCOCC3)cc2)n2ccnc2c1	-2	-40	0
CCC(C(=O)N1CCOCC1)n1nc(C)c2sc3ccccc3c2c1=O (stereo unspecified)	8	30*	nt
COc1cccc(NC(=O)N(C)C[C@@H]2Oc3ncc(C#Cc4ccc(F)cc4)cc3C(=O)N([C@@H](C)CO)C[C@@H]2C)c1	?	7	-1
C[C@H](CO)N1C[C@H](C)[C@H](CN(C)S(=O)(=O)c2cn(C)cn2)Oc2ccc(NC(=O)C3CC3)cc2CC1=O	7	-1	0

Screening data (PubChem BioAssay)
